{
  "source": "ChEMBL document CHEMBL4689842",
  "about": "“EUbOPEN Chemogenomics Library wave 1” (2021)",
  "system": "U2OS",
  "assay": "Multiplex assay against U2OS",
  "type": "toxicity, cell-based",
  "details": "human",
  "how_it_was_run": "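Per cents of healthy-nucleus cells form the tubulin, mitochondrial-mass and membrane-permeability phenotype values. Live cells were stained at seeding with Hoechst33342, BioTracker Green Microtubule Cytoskeleton Dye, MitoTracker Red and Annexin V Alexa Fluor 680. After compound addition they were imaged on a CQ1 microscope at 37°C and 5% CO2, and CellPathfinder machine-learning gating split them into Hoechst high-intensity objects or normal cells, normal cells into healthy, pyknosed or fragmented nuclei, and pyknosed cells into mitotic or apoptotic.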",
  "key": {"[1]": {"details": "12 h, 1 µM, compound concentration 1 uM, replicate 1"}, "[2]": {"details": "12 h, 1 µM, compound concentration 1 uM, replicate 2"}, "[3]": {"details": "12 h, 10 µM, compound concentration 10 uM, replicate 1"}, "[4]": {"details": "12 h, 10 µM, compound concentration 10 uM, replicate 2"}, "[5]": {"details": "24 h, 1 µM, compound concentration 1 uM, replicate 1"}, "[6]": {"details": "24 h, 1 µM, compound concentration 1 uM, replicate 2"}, "[7]": {"details": "24 h, 10 µM, compound concentration 10 uM, replicate 1"}, "[8]": {"details": "24 h, 10 µM, compound concentration 10 uM, replicate 2"}},
  "data": [
    {"smiles": "COc1ccc(S(=O)(=O)N(CCO)c2ccccc2CN(C)C/C=C/c2ccc(Cl)cc2)cc1.O=P(O)(O)O", "values": [
      {"measurement": "Population Apoptotic (%)", "setting": "[1]", "result": 57, "unit": "%"},
      {"measurement": "Population Healthy Nuclei (%)", "setting": "[1]", "result": 77, "unit": "%"},
      {"measurement": "Population Hoechst High Intensity Objects (%)", "setting": "[1]", "result": 2, "unit": "%"},
      {"measurement": "Population Membrane Permeable-Phenotype (%)", "setting": "[1]", "result": 62, "unit": "%"},
      {"measurement": "Population Mitochondria Different-Phenotype (%)", "setting": "[1]", "result": 91, "unit": "%"},
      {"measurement": "Population Mitotic Cells (%)", "setting": "[1]", "result": 42, "unit": "%"},
      {"measurement": "Population Normal (%)", "setting": "[1]", "result": 97, "unit": "%"},
      {"measurement": "Population Pyknosed Nuclei (%)", "setting": "[1]", "result": 13, "unit": "%"},
      {"measurement": "Total Cell Count", "setting": "[1]", "result": 95},
      {"measurement": "Population Apoptotic (%)", "setting": "[2]", "result": 84, "unit": "%"},
      {"measurement": "Population Fragmented Nuclei (%)", "setting": "[2]", "result": 9, "unit": "%"},
      {"measurement": "Population Healthy Nuclei (%)", "setting": "[2]", "result": 74, "unit": "%"},
      {"measurement": "Population Hoechst High Intensity Objects (%)", "setting": "[2]", "result": 8, "unit": "%"},
      {"measurement": "Population Membrane Permeable-Phenotype (%)", "setting": "[2]", "result": 85, "unit": "%"},
      {"measurement": "Population Mitochondria Different-Phenotype (%)", "setting": "[2]", "result": 100, "unit": "%"},
      {"measurement": "Population Mitotic Cells (%)", "setting": "[2]", "result": 15, "unit": "%"},
      {"measurement": "Population Normal (%)", "setting": "[2]", "result": 91, "unit": "%"},
      {"measurement": "Population Pyknosed Nuclei (%)", "setting": "[2]", "result": 15, "unit": "%"},
      {"measurement": "Population Tubulin-Different-Phenotype (%)", "setting": "[2]", "result": 100, "unit": "%"},
      {"measurement": "Total Cell Count", "setting": "[2]", "result": 118},
      {"measurement": "Population Apoptotic (%)", "setting": "[3]", "result": 57, "unit": "%"},
      {"measurement": "Population Fragmented Nuclei (%)", "setting": "[3]", "result": 11, "unit": "%"},
      {"measurement": "Population Healthy Nuclei (%)", "setting": "[3]", "result": 81, "unit": "%"},
      {"measurement": "Population Hoechst High Intensity Objects (%)", "setting": "[3]", "result": 5, "unit": "%"},
      {"measurement": "Population Membrane Permeable-Phenotype (%)", "setting": "[3]", "result": 47, "unit": "%"},
      {"measurement": "Population Mitochondria Different-Phenotype (%)", "setting": "[3]", "result": 20, "unit": "%"},
      {"measurement": "Population Mitotic Cells (%)", "setting": "[3]", "result": 42, "unit": "%"},
      {"measurement": "Population Normal (%)", "setting": "[3]", "result": 94, "unit": "%"},
      {"measurement": "Population Pyknosed Nuclei (%)", "setting": "[3]", "result": 7, "unit": "%"},
      {"measurement": "Population Tubulin-Different-Phenotype (%)", "setting": "[3]", "result": 28, "unit": "%"},
      {"measurement": "Total Cell Count", "setting": "[3]", "result": 170},
      {"measurement": "Population Apoptotic (%)", "setting": "[4]", "result": 0, "unit": "%"},
      {"measurement": "Population Fragmented Nuclei (%)", "setting": "[4]", "result": 10, "unit": "%"},
      {"measurement": "Population Healthy Nuclei (%)", "setting": "[4]", "result": 89, "unit": "%"},
      {"measurement": "Population Hoechst High Intensity Objects (%)", "setting": "[4]", "result": 16, "unit": "%"},
      {"measurement": "Population Membrane Permeable-Phenotype (%)", "setting": "[4]", "result": 33, "unit": "%"},
      {"measurement": "Population Mitochondria Different-Phenotype (%)", "setting": "[4]", "result": 16, "unit": "%"},
      {"measurement": "Population Mitotic Cells (%)", "setting": "[4]", "result": 0, "unit": "%"},
      {"measurement": "Population Normal (%)", "setting": "[4]", "result": 83, "unit": "%"},
      {"measurement": "Population Pyknosed Nuclei (%)", "setting": "[4]", "result": 0, "unit": "%"},
      {"measurement": "Population Tubulin-Different-Phenotype (%)", "setting": "[4]", "result": 12, "unit": "%"},
      {"measurement": "Total Cell Count", "setting": "[4]", "result": 88},
      {"measurement": "Population Apoptotic (%)", "setting": "[5]", "result": 69, "unit": "%"},
      {"measurement": "Population Fragmented Nuclei (%)", "setting": "[5]", "result": 14, "unit": "%"},
      {"measurement": "Population Healthy Nuclei (%)", "setting": "[5]", "result": 63, "unit": "%"},
      {"measurement": "Population Hoechst High Intensity Objects (%)", "setting": "[5]", "result": 3, "unit": "%"},
      {"measurement": "Population Membrane Permeable-Phenotype (%)", "setting": "[5]", "result": 84, "unit": "%"},
      {"measurement": "Population Mitochondria Different-Phenotype (%)", "setting": "[5]", "result": 100, "unit": "%"},
      {"measurement": "Population Mitotic Cells (%)", "setting": "[5]", "result": 30, "unit": "%"},
      {"measurement": "Population Normal (%)", "setting": "[5]", "result": 96, "unit": "%"},
      {"measurement": "Population Pyknosed Nuclei (%)", "setting": "[5]", "result": 21, "unit": "%"},
      {"measurement": "Population Tubulin-Different-Phenotype (%)", "setting": "[5]", "result": 100, "unit": "%"},
      {"measurement": "Total Cell Count", "setting": "[5]", "result": 125},
      {"measurement": "Population Apoptotic (%)", "setting": "[6]", "result": 95, "unit": "%"},
      {"measurement": "Population Fragmented Nuclei (%)", "setting": "[6]", "result": 16, "unit": "%"},
      {"measurement": "Population Healthy Nuclei (%)", "setting": "[6]", "result": 58, "unit": "%"},
      {"measurement": "Population Hoechst High Intensity Objects (%)", "setting": "[6]", "result": 8, "unit": "%"},
      {"measurement": "Population Membrane Permeable-Phenotype (%)", "setting": "[6]", "result": 94, "unit": "%"},
      {"measurement": "Population Mitochondria Different-Phenotype (%)", "setting": "[6]", "result": 98, "unit": "%"},
      {"measurement": "Population Mitotic Cells (%)", "setting": "[6]", "result": 4, "unit": "%"},
      {"measurement": "Population Normal (%)", "setting": "[6]", "result": 91, "unit": "%"},
      {"measurement": "Population Pyknosed Nuclei (%)", "setting": "[6]", "result": 24, "unit": "%"},
      {"measurement": "Population Tubulin-Different-Phenotype (%)", "setting": "[6]", "result": 98, "unit": "%"},
      {"measurement": "Total Cell Count", "setting": "[6]", "result": 137},
      {"measurement": "Population Apoptotic (%)", "setting": "[7]", "result": 62, "unit": "%"},
      {"measurement": "Population Fragmented Nuclei (%)", "setting": "[7]", "result": 5, "unit": "%"},
      {"measurement": "Population Healthy Nuclei (%)", "setting": "[7]", "result": 87, "unit": "%"},
      {"measurement": "Population Hoechst High Intensity Objects (%)", "setting": "[7]", "result": 2, "unit": "%"},
      {"measurement": "Population Membrane Permeable-Phenotype (%)", "setting": "[7]", "result": 26, "unit": "%"},
      {"measurement": "Population Mitochondria Different-Phenotype (%)", "setting": "[7]", "result": 13, "unit": "%"},
      {"measurement": "Population Mitotic Cells (%)", "setting": "[7]", "result": 37, "unit": "%"},
      {"measurement": "Population Normal (%)", "setting": "[7]", "result": 97, "unit": "%"},
      {"measurement": "Population Pyknosed Nuclei (%)", "setting": "[7]", "result": 6, "unit": "%"},
      {"measurement": "Population Tubulin-Different-Phenotype (%)", "setting": "[7]", "result": 22, "unit": "%"},
      {"measurement": "Total Cell Count", "setting": "[7]", "result": 173},
      {"measurement": "Population Apoptotic (%)", "setting": "[8]", "result": 16, "unit": "%"},
      {"measurement": "Population Fragmented Nuclei (%)", "setting": "[8]", "result": 4, "unit": "%"},
      {"measurement": "Population Healthy Nuclei (%)", "setting": "[8]", "result": 85, "unit": "%"},
      {"measurement": "Population Hoechst High Intensity Objects (%)", "setting": "[8]", "result": 8, "unit": "%"},
      {"measurement": "Population Membrane Permeable-Phenotype (%)", "setting": "[8]", "result": 17, "unit": "%"},
      {"measurement": "Population Mitochondria Different-Phenotype (%)", "setting": "[8]", "result": 26, "unit": "%"},
      {"measurement": "Population Mitotic Cells (%)", "setting": "[8]", "result": 83, "unit": "%"},
      {"measurement": "Population Normal (%)", "setting": "[8]", "result": 91, "unit": "%"},
      {"measurement": "Population Pyknosed Nuclei (%)", "setting": "[8]", "result": 9, "unit": "%"},
      {"measurement": "Population Tubulin-Different-Phenotype (%)", "setting": "[8]", "result": 11, "unit": "%"},
      {"measurement": "Total Cell Count", "setting": "[8]", "result": 83}
    ]}
  ]
}
